Screening data: PubChem, several laboratories
Lmaj promast: Leishmania major promastigote growth inhibition, primary screen; Leishmania major promastigotes, resazurin fluorescence viability; 9% of 200,000 active; inhibition, % at 10 µM; AID 1063, 2008; in the data active means inhibition above about 50%;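 further: promastigotes grown with compound for 44 hours at 28 °C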
HSF1 inh: HSF1 inhibitors in luciferase reporter cells, primary screen, cell-based, NIH3T3, luminescence | NIH3T3-HGL HSE-luciferase, MG132-induced, luminescence 8 h; hits give low values | activity change, negative = inhibition, % at 7.5 µM (by protocol) | 0.77% of 300,000 active;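 active means more than half of replicate wells show activity change below -50%, luminescence cut by over half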;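 further: luciferase reports HSF-1 transcriptional activity via heat shock element; 0% = median of DMSO wells and -100% = zero luminescence signal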
T cruzi repl: inhibitors of intracellular T. cruzi growth, primary screen, luminescence, NIH3T3 host cells; AID 1885, 2009; 1.4% of 300,000 active; inhibition, % (no concentration beside the values); T. cruzi beta-gal in NIH3T3, 90 h;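 active means mean inhibition across valid replicates above about 55%, limit read from the data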;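 further: signal also drops with host cell toxicity which is not excluded here; 0% = plate median of DMSO wells and 100% = zero luminescence signal; higher percent means less beta-gal luminescence so fewer parasites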
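compound dosing = single 50 nL compound addition per well in DMSO | material = NIH/3T3 host cells with β-galactosidase reporter T. cruzi | input = 5,000 host fibroblasts per well | timing = ≥90 h infection period, 3 h prior cell attachment | read-out basis = percent inhibition of parasite-derived β-gal signal | detection = GalScreen β-gal luminescence, detergent lysis, 60 min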
Hsp70 act: Hsp70 transcriptional activators, primary screen, cell-based, HeLa, Hsp70 promoter luciferase, luminescence, 10 µM | HeLa Hsp70 promoter luciferase reporter; scaled: vehicle 0, proteasome-inhibitor control 100% | activation, % at 10 µM | 0.04% of 200,000 active | AID 1203, 2008;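 active means activation above the mean across all tested compounds plus 3 SD, cutoff set per campaign, cut at about 5.5% in these data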;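 further: 100% = MG132 at 30 µM as the positive control and 0% = DMSO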
HSF1 activator: HSF-1 activators, primary screen, NIH3T3-HGL cells, MG132 stress, luminescence, single point. NIH3T3-HGL HSF-1 luciferase reporter, 8 h; 100% = twice DMSO control signal. activation, % at 9 µM. 1.7% of 300,000 active. AID 504408, 2011;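 active means mean replicate activation of at least 50% with a set share of replicates each reaching 50%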;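 further: 0% = median of the neutral control wells and 100% = twice that signal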
* marks the source's active call; other numbers are inactive results; . = not tested or not shown. This excerpt belongs to a sample that is enriched for hits.

SMILES | Lmaj promast | HSF1 inh | T cruzi repl | Hsp70 act | HSF1 activator
Cc1ccccc1Nc1nc(N)nc(COC(=O)c2cccc(S(=O)(=O)N(C)C)c2)n1 | 66* | -1 | -6 | -1 | -9
Cc1cc(NC(=O)Cn2ccc([N+](=O)[O-])n2)no1 | 24 | -52* | -1 | 0 | -62
COc1cc(NCCCC(C)N)c2ncccc2c1 (stereo not given) | 21 | 18 | 45 | 0 | 34
COc1ccc(/C=C/C(=O)c2cc(Cl)ccc2O)c(OC)c1 | . | 47 | -7 | . | 64*
N#C/C(=C\c1ccc(OC(=O)c2cccs2)cc1)c1nc2ccccc2[nH]1 | 32 | 19 | 2 | 0 | 48
CC(Cc1cccs1)NC(=S)Nc1ccc(Cl)cc1 (stereo not given) | 11 | 2 | -2 | -1 | 10
